{"source": "ChEMBL document CHEMBL3244283", "about": "“Synthesis and biological activity of potential antimetabolites” (1977)", "key": {"[1]": {"test": "Cytotoxicity against human NCI-[…] cells assessed as growth inhibition", "format": "functional", "outline": "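Run through the NCI routine preliminary in vitro cell-culture screen (9KB system) on human epidermoid carcinoma of the nasopharynx. ED50 is the concentration giving 50% growth inhibition relative to untreated controls.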"}, "L1210": {"system": "L1210", "test": "Antitumor activity against mouse L1210 cells allografted in BDF1 mouse", "format": "functional, cell-based", "outline": "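Run through the NCI routine preliminary in vivo screen (2LE system). L1210 lymphoid leukemia was carried in BDF1 host mice.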"}, "Escherichia coli [2]": {"system": "Escherichia coli", "test": "Inhibition of Escherichia coli aspartate transcarbamylase assessed as interaction between aspartate and carbamyl phosphate at 66 mM relative to control", "outline": "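E. coli aspartate transcarbamylase (0.1 per ml) catalysed the reaction of 5 mM aspartate with 4 mM carbamyl phosphate. Test agent was present at 66 mM, and phosphate at the same concentration served as a comparison. Enzyme activity was read colorimetrically. Inhibition is expressed as a percentage relative to the uninhibited reaction.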"}, "Escherichia coli [3]": {"system": "Escherichia coli", "test": "Irreversible inhibition of Escherichia coli aspartate transcarbamylase in presence of aspartate"}, "Escherichia coli [4]": {"system": "Escherichia coli", "test": "Irreversible inhibition of Escherichia coli aspartate transcarbamylase in absence of aspartate"}}, "note": "Calls of active or inactive are those of the source. The calls are words filed in the database; no cut-off is given here."}
{"smiles": "NC(Cc1ccc(O)cc1)C(=O)CCl", "note": "(stereo not drawn)", "values": [{"measurement": "ED50", "setting": "[1]", "result": 2.1, "unit": "µg/mL"}, {"measurement": "Activity", "setting": "L1210", "result": "inactive"}]}
{"smiles": "NC(Cc1ccccc1)C(=O)CCl", "note": "(stereo not drawn)", "values": [{"measurement": "ED50", "setting": "[1]", "result": 4, "unit": "µg/mL"}, {"measurement": "Activity", "setting": "L1210", "result": "inactive"}]}
{"smiles": "CC(C)CC(N)C(=O)CCl", "note": "(stereo not drawn)", "values": [{"measurement": "ED50", "setting": "[1]", "result": 7.6, "unit": "µg/mL"}, {"measurement": "Activity", "setting": "L1210", "result": "inactive"}]}
{"smiles": "NCCCCC(N)C(=O)CCl", "note": "(stereo not drawn)", "values": [{"measurement": "ED50", "setting": "[1]", "result": 2.7, "unit": "µg/mL"}, {"measurement": "Activity", "setting": "L1210", "result": "inactive"}]}
{"smiles": "O=C(CCl)NP(=O)([O-])[O-].[Li+].[Li+]", "values": [{"measurement": "ED50", "setting": "[1]", "result": 2.5, "unit": "µg/mL"}, {"measurement": "Activity", "setting": "L1210", "result": "inactive"}, {"measurement": "inhibition", "setting": "Escherichia coli [2]", "result": 60, "unit": "%"}, {"measurement": "inhibition", "setting": "Escherichia coli [3]", "result": "inactive"}, {"measurement": "inhibition", "setting": "Escherichia coli [4]", "result": "inactive"}]}
